One assay concerns A2780 cells. Nature of the assay: Intracellular EdU release from PE NPs. The note with it: 10 μM EdU equiv., 6 h with PE NPs (1 h with EdU), azide-488. It counts as cell-based, human. The method in brief: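 Human ovarian adenocarcinoma A2780 cells are treated with nanoparticles of mutual prodrugs built with the nucleoside analog EdU as a gemcitabine surrogate, or with free EdU; nanoparticle exposure is 6 h. EdU incorporated into DNA is detected by click reaction with azide-488. Images show green overlap with blue-stained nuclei (cyan) to indicate nuclear EdU incorporation.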

The subject of assay [1] is A549 human lung adenocarcinoma xenografts. The experiment in a line: In vivo anticancer efficacy in A549 xenografts. The note with it: PTX 20 mg kg−1 equiv., Gem 6.4 mg kg−1, i.v. on days 0, 3, 6; n = 5. Further details: species or system female BALB/c nude mice.

Regarding `C#Cc1cn([C@H]2C[C@H](O)[C@@H](CO)O2)c(=O)[nH]c1=O` [EdU, 5-ethynyl-2′-deoxyuridine], the “Distribution of green fluorescence (EdU incorporation into nuclei)” value in the assay on A2780 cells was “centralized in the area of the nucleus”.
On to `Nc1ccn([C@@H]2O[C@H](CO)[C@@H](O)C2(F)F)c(=O)n1` [Gem, gemcitabine], for which the “A549 tumor growth (relative tumor size)” value in assay [1] was “failed to effectively suppress tumor growth”.
